MIC and Activity data for eleven compounds are collected here from ChEMBL document CHEMBL3994602, “Termisoflavones A-C, Isoflavonoid Glycosides from Termite-Associated Streptomyces sp. RB1” (2016).

Calls of active or inactive are those of the source. The calls are words filed in the database; no cut-off is given here. Bounds are passed on as bounds.

What all share (format): functional
The subject of one assay is Candida albicans. The assay can be described thus: Antifungal activity against Candida albicans SC5314 by CLSI M27-A3 broth microdilution method. In short, it runs like this: (§1)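 MICs were determined by broth microdilution following CLSI standard M27-A3, with fluconazole as the positive control.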
For orientation: Dilution methods test growth across graded concentrations, often in twofold steps.

The test system of another assay is LLC-PK1. The assay can be described thus: Renoprotective activity in pig LLC-PK1 cells assessed as inhibition of cisplatin-induced damage by measuring cell viability up to 100 uM preincubated for 24 hrs followed by addition of Ez-Cytox reagent and measured after 2 hrs relative to control. In short, it runs like this:
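LLC-PK1 pig kidney epithelial cells were cultured in DMEM with 10% FBS, 1% penicillin/streptomycin and 4 mM L-glutamine at 37 °C, 5% CO2. Cells were seeded at 1 × 10^4 per well and allowed to adhere for 2 h. Test sample and/or 25 μM cisplatin were added and incubated for 24 h. Medium was replaced with serum-free medium plus Ez-Cytox for 2 h at 37 °C, then absorbance was read at 450 nm. N-acetyl cysteine was the positive control.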

The subject of a further assay is Escherichia coli. In words: Antibacterial activity against Escherichia coli DH10B by EUCAST method. To be noted: K-12 substr. DH10B. An outline of the steps: (§2)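 Minimal inhibitory concentrations were determined by the EUCAST method, with streptomycin sulfate as the positive control.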
The next assay concerns Staphylococcus aureus. The assay can be described thus: Antibacterial activity against Staphylococcus aureus NCTC 8325-4 by EUCAST method. An outline of the steps: as §2
Another assay relates to Cryptococcus neoformans. In words: Antifungal activity against Cryptococcus neoformans H99 by CLSI M27-A3 broth microdilution method. Particulars: var grubii H99. An outline of the steps:
as §1

Usually MIC stands for the lowest concentration that inhibits growth of the organism. A high value points to a need for much substance. On to `C[C@@H]1O[C@@H](Oc2ccc(-c3coc4cc(O[C@@H]5O[C@@H](C)[C@H](O)[C@@H](O)[C@H]5O)ccc4c3=O)cc2)[C@H](O)[C@H](O)[C@H]1O`, for which the MIC with Candida albicans, in the assay on Escherichia coli, with Staphylococcus aureus and against Cryptococcus neoformans was above 100 µg/mL in each case. Besides, in the assay on LLC-PK1 (Sus scrofa), the result was Active.
For the compound `COc1cc2c(=O)c(-c3ccc(O)cc3)coc2cc1O[C@@H]1O[C@@H](C)[C@H](O)[C@@H](O)[C@H]1O`, the MIC in the assay on Candida albicans, with Escherichia coli, with Staphylococcus aureus and in the assay with Cryptococcus neoformans was above 100 µg/mL in each case.
Turning to `CO[C@@H]1[C@@H](O)[C@H](C)O[C@@H](Oc2ccc(-c3coc4cc(O[C@@H]5O[C@@H](C)[C@H](O)[C@@H](OC)[C@H]5O)ccc4c3=O)cc2)[C@@H]1O`, the MIC against Candida albicans, against Escherichia coli, in the assay on Staphylococcus aureus and with Cryptococcus neoformans was above 100 µg/mL each time. In addition, the outcome in the assay with LLC-PK1 (Sus scrofa) was Active.
In the case of `O=c1c(-c2ccc(O)cc2)coc2cc(O[C@@H]3O[C@H](CO)[C@@H](O)[C@H](O)[C@H]3O)cc(O)c12` [GENISTIN], the minimal inhibitory concentration (MIC) with Candida albicans, against Escherichia coli, in the assay on Staphylococcus aureus and against Cryptococcus neoformans was above 100 µg/mL throughout. For the same compound, the outcome in the assay with LLC-PK1 (Sus scrofa) was Active.
In the case of `O=c1c(-c2ccc(O)cc2)coc2cc(O[C@@H]3O[C@H](CO)[C@@H](O)[C@H](O)[C@H]3O)ccc12` [DAIDZIN], the MIC in the assay with Candida albicans, with Escherichia coli, with Staphylococcus aureus and in the assay with Cryptococcus neoformans was above 100 µg/mL each time. Besides, the Activity with LLC-PK1 is given as above 80%.
For `C[C@@H]1O[C@@H](Oc2cc(O)c3c(=O)c(-c4ccc(O)cc4)coc3c2)[C@H](O)[C@H](O)[C@H]1O`, the minimal inhibitory concentration (MIC) in the assay on Candida albicans, in the assay on Escherichia coli, with Staphylococcus aureus and against Cryptococcus neoformans was above 100 µg/mL throughout. For the same compound, in the assay with LLC-PK1 (Sus scrofa), the result was Active.
`C[C@@H]1O[C@@H](Oc2ccc3c(=O)c(-c4ccc(O)cc4)coc3c2)[C@H](O)[C@H](O)[C@H]1O`: the MIC in the assay on Candida albicans, against Escherichia coli, in the assay with Staphylococcus aureus and with Cryptococcus neoformans was above 100 µg/mL each time. Further, the Activity in the assay with LLC-PK1 is on record as above 80%.
Take `CO[C@@H]1[C@@H](O)[C@H](C)O[C@@H](Oc2ccc(-c3coc4cc(O[C@@H]5O[C@@H](C)[C@H](O)[C@@H](OC)[C@H]5O)cc(O)c4c3=O)cc2)[C@@H]1O`: the minimum inhibitory concentration (MIC) against Candida albicans, in the assay with Escherichia coli, against Staphylococcus aureus and against Cryptococcus neoformans was above 100 µg/mL each time. For the same compound, in the assay with LLC-PK1 (Sus scrofa), the outcome was Active.
For the compound `CO[C@@H]1[C@@H](O)[C@H](C)O[C@@H](Oc2ccc(-c3coc4cc(O[C@@H]5O[C@@H](C)[C@H](O)[C@@H](O)[C@H]5O)cc(O)c4c3=O)cc2)[C@@H]1O`, the minimum inhibitory concentration (MIC) in the assay with Candida albicans, in the assay with Escherichia coli, in the assay on Staphylococcus aureus and in the assay on Cryptococcus neoformans was above 100 µg/mL each time.
On to `C[C@@H]1O[C@@H](Oc2ccc(-c3coc4cc(O[C@@H]5O[C@@H](C)[C@H](O)[C@@H](O)[C@H]5O)cc(O)c4c3=O)cc2)[C@H](O)[C@H](O)[C@H]1O`, for which the minimum inhibitory concentration (MIC) against Candida albicans, against Escherichia coli, with Staphylococcus aureus and in the assay on Cryptococcus neoformans was above 100 µg/mL each time. For the same compound, the outcome in the assay on LLC-PK1 (Sus scrofa) was Active.
For the compound `O=c1c(-c2ccc(O)cc2)coc2cc(O)ccc12` [DAIDZEIN], the MIC against Candida albicans, in the assay with Escherichia coli, against Staphylococcus aureus and against Cryptococcus neoformans was above 100 µg/mL each time. The outcome with LLC-PK1 (Sus scrofa) was Active.
